Data on nine compounds can be found in ChEMBL document CHEMBL3817773, “Antibacterial activities of fluorescent nano assembled triphenylamine phosphonium ionic liquids” (Bioorg Med Chem Lett, 2016).

Active and inactive are the calls of the source. The rule behind the calls is not given here.

One data set deals with Klebsiella pneumoniae. The data set can be described thus: Antimicrobial activity against Klebsiella pneumoniae CIP 82.91 after 18 to 20 hrs by broth dilution method. Format: functional. The procedure, abridged: (§1)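 MICs measured against a panel of ESKAPE-representative strains, including S. aureus SA1199, at concentrations up to 64 mg/L.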
Another data set has as its system Escherichia coli. The data set can be described thus: Antimicrobial activity against Escherichia coli CIP 54.8 after 18 to 20 hrs by broth dilution method. It is filed as functional. In outline: as §1
Another data set concerns Klebsiella aerogenes. The data set is described as follows: Antimicrobial activity against Enterobacter aerogenes ATCC 13048 after 18 to 20 hrs by broth dilution method. Format: functional. The procedure, abridged:
as §1

In the next data set the test system is HepG2. The data set is described as follows: Cytotoxicity against human HepG2 cells assessed as reduction in cell viability after 24 hrs by WST1 assay. Format: cell-based. Conditions: HepG2, 24 h.
The test system of data set [1] is Staphylococcus aureus. The data set can be described thus: Antimicrobial activity against multi-drug resistant Staphylococcus aureus SA1199B overexpressing NorA after 18 to 20 hrs by broth dilution method. It is filed as functional. In outline: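 MIC read against the NorA-overproducing S. aureus SA1199B, tested alongside its isogenic parent strain SA1199. Compounds were tested at concentrations up to 64 mg/L.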

A further data set has as its system Enterococcus faecium. The data set is described as follows: Antimicrobial activity against Enterococcus faecium DSMZ 20477 after 18 to 20 hrs by broth dilution method. It is filed as functional. The procedure, abridged: as §1
A further data set relates to Acinetobacter baumannii. The data set can be described thus: Antimicrobial activity against Acinetobacter baumannii ATCC 19606 after 18 to 20 hrs by broth dilution method. It is filed as functional. In outline: as §1
In data set [2] the test system is Staphylococcus aureus. The data set can be described thus: Antimicrobial activity against Staphylococcus aureus SA1199 after 18 to 20 hrs by broth dilution method. Format: functional. The procedure, abridged: as §1
Data set [3] has as its system Staphylococcus aureus. The data set can be described thus: Antimicrobial activity against Staphylococcus aureus CIP 76.25 after 18 to 20 hrs by broth dilution method. It is filed as functional. In outline:
as §1

The test system of the next data set is Pseudomonas aeruginosa. The data set is described as follows: Antimicrobial activity against Pseudomonas aeruginosa CIP 100720 after 18 to 20 hrs by broth dilution method. It is filed as functional. The procedure, abridged: as §1
For data set [4], the system named is Staphylococcus aureus. The data set is described as follows: Drug uptake in Staphylococcus aureus CIP 76.25 at 2 mg/L after 1.7 to 35 sec by phase contrast microscopic analysis. It is filed as ADME, organism-based. Conditions: in vivo.
Data set [5] relates to Staphylococcus aureus. The data set is described as follows: Bactericidal activity against Staphylococcus aureus CIP 76.25 assessed as log reduction in bacterial count at 2 mg/L after 2 hrs by time kill assay relative to control. Format: functional. In outline:
(§2)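 Time-kill assay on S. aureus CIP 7625 exposed to 2 mg/L, with untreated control in parallel. Viability was followed by CFU counts over time, and log10 CFU/mL reduction was read at 30 min and 2 h of incubation.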

In data set [6] the test system is Staphylococcus aureus. The data set can be described thus: Drug uptake in Staphylococcus aureus CIP 76.25 at 2 mg/L after 1.7 to 35 sec by fluorescence microscopic analysis. It is filed as ADME, organism-based. Conditions: in vivo. In outline:
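Uptake was tracked through the intrinsic fluorescence of the triphenylamine moiety, using fluorescence microscopy of bacteria during incubation to follow accumulation kinetics over seconds.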

In data set [7] the test system is Staphylococcus aureus. The data set can be described thus: Bactericidal activity against Staphylococcus aureus CIP 76.25 assessed as log reduction in bacterial count at 2 mg/L after 30 mins by time kill assay relative to control. It is filed as functional. In outline: as §2
Data set [8] has as its system Staphylococcus aureus. The data set can be described thus: Growth inhibition of Staphylococcus aureus CIP 76.25 at 2 mg/L by time kill assay relative to control. Format: functional, organism-based. In outline: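 S. aureus CIP 7625 proliferation was followed by absorbance at 600 nm, with or without 2 mg/L, against an untreated control curve.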
In data set [9] the test system is Staphylococcus aureus. The data set is described as follows: Inhibition of metabolic activity in Staphylococcus aureus CIP 76.25 assessed as inhibition of resazurin reduction to resorufin at 2 mg/L treated for 15 mins measured over 2 to 6 hrs by CellTiter-Blue assay. It is filed as functional, organism-based. The procedure, abridged:
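S. aureus CIP 7625 was treated 15 min with 2 mg/L, then metabolic activity was monitored as the rate of resazurin reduction to resorufin, compared with the untreated control.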

In the case of `CCCCCC[P+](CCCC)(CCCC)CCCC.[Cl-]`, the minimum inhibitory concentration (MIC) against Klebsiella pneumoniae, in the data set on Escherichia coli, in the data set on Klebsiella aerogenes, against Staphylococcus aureus [1], with Enterococcus faecium and against Acinetobacter baumannii was over 64 µg/mL throughout. Moreover, the minimal inhibitory concentration (MIC) against Staphylococcus aureus [2], with Staphylococcus aureus [3] and against Pseudomonas aeruginosa was over 64 µg/mL in each case. For the same compound, the IC50 in the data set on HepG2 is 5.42 µg/mL.
For `CCCC[P+](CCCC)(CCCC)CCCCCCOCc1ccc(N(c2ccccc2)c2ccccc2)cc1.[Br-]`, the MIC amounted to 8 µg/mL against Klebsiella pneumoniae; 16 µg/mL with Escherichia coli; 32 µg/mL against Klebsiella aerogenes; 0.5 µg/mL in the data set with Staphylococcus aureus [1]; 1 µg/mL against Enterococcus faecium; 16 µg/mL with Acinetobacter baumannii. Also, the minimum inhibitory concentration (MIC) against Staphylococcus aureus [2] is 0.5 µg/mL; in the data set with Staphylococcus aureus [3], 0.5 µg/mL; in the data set with Pseudomonas aeruginosa, over 64 µg/mL. The Drug uptake entry in the data set on Staphylococcus aureus [4] and in the data set on Staphylococcus aureus [6] was “Active” each time. In addition, the IC50 with HepG2 was under 0.124 µg/mL. Also, the Activity in the data set on Staphylococcus aureus [5] is given as over 4 log10CFU/ml; in the data set with Staphylococcus aureus [7], over 3 log10CFU/ml.
In the case of `CCCC[P+](CCCC)(CCCC)CCCCCCOC.[Br-]`, the MIC in the data set with Klebsiella pneumoniae, in the data set with Escherichia coli, against Klebsiella aerogenes, in the data set with Staphylococcus aureus [1], with Enterococcus faecium and against Acinetobacter baumannii was over 64 µg/mL throughout. For the same compound, the minimal inhibitory concentration (MIC) with Staphylococcus aureus [2], against Staphylococcus aureus [3] and with Pseudomonas aeruginosa was over 64 µg/mL each time. Also, the IC50 in the data set on HepG2 worked out at 0.712 µg/mL.
For the compound `CCCCCC[P+](CCCC)(CCCC)CCCC.[I-]`, the MIC with Klebsiella pneumoniae, in the data set on Escherichia coli, in the data set on Klebsiella aerogenes, with Staphylococcus aureus [1], in the data set on Enterococcus faecium and against Acinetobacter baumannii was over 64 µg/mL each time. Further, the MIC against Staphylococcus aureus [2], with Staphylococcus aureus [3] and against Pseudomonas aeruginosa was over 64 µg/mL each time. In addition, the IC50 in the data set on HepG2 turned out to be 0.189 µg/mL.
As for `CCCC[P+](CCCC)(CCCC)CCCCCCOCc1ccc(N(c2ccccc2)c2ccccc2)cc1.[Cl-]`, the MIC was determined as 16 µg/mL against Klebsiella pneumoniae; 16 µg/mL in the data set on Escherichia coli; 16 µg/mL in the data set on Klebsiella aerogenes; 0.5 µg/mL with Staphylococcus aureus [1]; 1 µg/mL with Enterococcus faecium; 16 µg/mL against Acinetobacter baumannii. Also, the MIC against Staphylococcus aureus [2] came to 0.5 µg/mL; with Staphylococcus aureus [3], 1 µg/mL; in the data set with Pseudomonas aeruginosa, 32 µg/mL. Moreover, the half-maximal inhibitory concentration (IC50) in the data set with HepG2 is under 0.124 µg/mL.
Take `CCCC[P+](CCCC)(CCCC)CCCCCCOCc1ccc(N(c2ccccc2)c2ccccc2)cc1`: the “growth inhibition (GI)” value in the data set on Staphylococcus aureus [8] was “Active”. Also, in the data set on Staphylococcus aureus [9], the inhibition result was “Active”.
As for `CCCCCC[P+](CCCC)(CCCC)CCCC.[Br-]`, the minimum inhibitory concentration (MIC) with Klebsiella pneumoniae, with Escherichia coli, in the data set with Klebsiella aerogenes, in the data set on Staphylococcus aureus [1], with Enterococcus faecium and against Acinetobacter baumannii was over 64 µg/mL throughout. The MIC in the data set with Staphylococcus aureus [2], against Staphylococcus aureus [3] and with Pseudomonas aeruginosa was over 64 µg/mL throughout. In addition, the IC50 with HepG2 was under 0.124 µg/mL.
For `c1ccc(N(c2ccccc2)c2ccccc2)cc1`, the MIC with Klebsiella pneumoniae, in the data set on Escherichia coli, against Klebsiella aerogenes, in the data set with Staphylococcus aureus [1], in the data set with Enterococcus faecium and in the data set with Acinetobacter baumannii was over 64 µg/mL throughout. Also, the MIC against Staphylococcus aureus [2], against Staphylococcus aureus [3] and against Pseudomonas aeruginosa was over 64 µg/mL throughout. For the same compound, the IC50 in the data set with HepG2 is under 0.124 µg/mL.
Take `CCCC[P+](CCCC)(CCCC)CCCCCCOCc1ccc(N(c2ccccc2)c2ccccc2)cc1.[I-]`: the minimal inhibitory concentration (MIC) was 16 µg/mL with Klebsiella pneumoniae; 16 µg/mL in the data set on Escherichia coli; 32 µg/mL against Klebsiella aerogenes; 1 µg/mL with Staphylococcus aureus [1]; 2 µg/mL with Enterococcus faecium; 16 µg/mL with Acinetobacter baumannii. The results for the MIC with Staphylococcus aureus [2], against Staphylococcus aureus [3] and in the data set on Pseudomonas aeruginosa were 1 µg/mL, 1 µg/mL and 32 µg/mL, respectively. In addition, the 50% inhibitory concentration (IC50) with HepG2 was under 0.124 µg/mL.
